Residues, ends and D or L forms follow the SMILES beside them.
What was measured:
[1] = biological target: Delta-type opioid receptor (Rattus norvegicus, UniProt P33533); test: Displacement of [3H]deltorphin C from rat delta opioid receptor in brain P2 synaptosomes; type: subcellular
How it was run: (§1)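 Rat brain synaptosome (P2) membranes, preincubated to remove endogenous opioid peptides, stored at -80 °C in buffered 20% glycerol. Five to eight ligand concentrations, each in duplicate, with independent repeats on different synaptosome preparations. Bound radioligand collected on glass fiber filters soaked in 0.1% polyethylenimine and washed thrice in ice-cold buffered BSA. Ki by Cheng-Prusoff; mean ± SE.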

Mu-type opioid receptor [2] = biological target: Mu-type opioid receptor (Cavia porcellus, UniProt P97266); test: Functional bioactivity against mu opioid receptor in guinea-pig ileum; type: tissue-based
How it was run: (§2)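 Myenteric plexus-longitudinal muscle from male guinea pig ileum, field-stimulated with supramaximal bipolar rectangular pulses. Agonist read-out is inhibition of the electrically evoked twitch, referenced to dermorphin, with IC50 taken from dose-response curves. For antagonism, compound is added 5 min before dermorphin, and pA2 comes from Schild plot. At least six experiments on fresh tissue; mean ± SE.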

[3] = biological target: Delta-type opioid receptor (Mus musculus, UniProt P32300); test: (§3) Functional bioactivity against delta opioid receptor in mouse vas deferens; type: tissue-based
How it was run: as §2, with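 “MVD strips” for “Myenteric plexus-longitudinal muscle from male guinea pig ileum,”, “deltorphin C,” for “dermorphin,”, “plot of the rightward curve shift.” for “plot.”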

Mu-type opioid receptor [4] = biological target: Mu-type opioid receptor (Rattus norvegicus, UniProt P33535); test: Displacement of [3H]DAMGO from rat mu opioid receptor in brain P2 synaptosomes; type: subcellular; how it was run: as §1
[5] = biological target: Delta-type opioid receptor (Mus musculus) (UniProt P32300); test: as §3; type: tissue-based
How it was run: as §2, with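 “MVD strips” for “Myenteric plexus-longitudinal muscle from male guinea pig ileum,”, “deltorphin C,” for “dermorphin,”, “plot of the rightward curve shift.” for “plot.”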

[6] = biological target: Opioid receptors; mu & delta (Rattus norvegicus) (UniProt P33533+P33535); test: Selectivity for rat delta opioid receptor over mu opioid receptor; type: protein assay
Opioid receptors; mu & delta (Rattus norvegicus), sequence (P33533 whole entry, looked up): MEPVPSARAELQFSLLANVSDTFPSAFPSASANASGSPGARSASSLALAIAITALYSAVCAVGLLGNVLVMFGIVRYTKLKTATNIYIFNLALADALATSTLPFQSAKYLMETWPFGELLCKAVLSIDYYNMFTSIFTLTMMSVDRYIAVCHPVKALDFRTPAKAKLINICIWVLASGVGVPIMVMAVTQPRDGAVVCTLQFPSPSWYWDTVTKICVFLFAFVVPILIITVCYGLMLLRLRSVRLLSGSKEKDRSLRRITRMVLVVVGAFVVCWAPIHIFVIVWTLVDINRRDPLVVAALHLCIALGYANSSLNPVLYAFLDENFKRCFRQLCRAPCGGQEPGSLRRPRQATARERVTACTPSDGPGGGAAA
Opioid receptors; mu & delta (Rattus norvegicus), sequence (P33535 whole entry, looked up): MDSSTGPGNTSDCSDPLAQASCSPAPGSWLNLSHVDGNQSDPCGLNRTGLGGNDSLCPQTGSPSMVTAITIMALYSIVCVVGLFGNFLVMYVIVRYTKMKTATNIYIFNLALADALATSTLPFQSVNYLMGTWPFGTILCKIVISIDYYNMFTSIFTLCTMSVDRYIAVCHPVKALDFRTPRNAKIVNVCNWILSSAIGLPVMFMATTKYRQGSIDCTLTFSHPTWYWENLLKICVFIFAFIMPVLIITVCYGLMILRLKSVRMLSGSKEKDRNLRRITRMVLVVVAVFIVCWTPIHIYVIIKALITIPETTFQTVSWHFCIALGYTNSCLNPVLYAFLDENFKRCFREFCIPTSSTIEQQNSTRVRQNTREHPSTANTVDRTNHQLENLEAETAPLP

Delta-type opioid receptor (Rattus norvegicus, UniProt P33533), sequence (P33533 whole entry): as the sequence (P33533 whole entry, looked up) above
Mu-type opioid receptor (Rattus norvegicus, UniProt P33535), sequence (P33535 whole entry): as the sequence (P33535 whole entry, looked up) above
Delta-type opioid receptor (Mus musculus, UniProt P32300), sequence (P32300 whole entry): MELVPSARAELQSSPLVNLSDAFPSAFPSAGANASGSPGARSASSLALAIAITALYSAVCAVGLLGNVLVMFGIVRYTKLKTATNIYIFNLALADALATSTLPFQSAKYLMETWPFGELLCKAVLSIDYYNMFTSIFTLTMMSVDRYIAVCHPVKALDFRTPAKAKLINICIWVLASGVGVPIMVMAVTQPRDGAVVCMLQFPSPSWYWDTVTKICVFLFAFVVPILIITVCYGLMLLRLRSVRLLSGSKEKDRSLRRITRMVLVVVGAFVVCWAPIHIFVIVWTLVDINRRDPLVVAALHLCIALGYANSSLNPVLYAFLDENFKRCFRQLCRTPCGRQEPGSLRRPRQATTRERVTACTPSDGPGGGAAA
Delta-type opioid receptor (Mus musculus), sequence (P32300 whole entry): as above
Mu-type opioid receptor (Cavia porcellus, UniProt P97266), sequence (P97266 whole entry): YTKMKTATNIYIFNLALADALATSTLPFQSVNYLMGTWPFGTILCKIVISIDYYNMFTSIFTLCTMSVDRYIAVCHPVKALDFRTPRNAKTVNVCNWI

| Compound | Ki [1] | IC50 (Mu-type opioid receptor [2]) | IC50 [3] | Ki (Mu-type opioid receptor [4]) | max activation [5] | Activity ([5]; filed as partial agonist) | Ratio Ki [6] | Activity ([5]; filed as antagonist) |
| --- | --- | --- | --- | --- | --- | --- | --- | --- |
| CN(C)c1ccc2cc3c(cc2c1)C(=O)N(C[C@H](NC(=O)[C@@H]1CCCN1C(=O)[C@@H](N)Cc1ccc(O)cc1)C(=O)N[C@@H](Cc1ccccc1)C(N)=O)C3=O | 839 nM | 389 nM | 500 nM | 3420 nM | – | – | – | – |
| N[C@@H](Cc1ccc(O)cc1)C(=O)N1CCC[C@H]1C(=O)N[C@@H](Cc1ccccc1)C(=O)N[C@@H](Cc1ccccc1)C(=O)NCCCCC/N=C(S)/N=C1/C=CC(=C2c3ccc(O)cc3Oc3cc(O)ccc32)C(C(=O)O)=C1 | 668 nM | 120 nM | 200 nM | 252 nM | 20% | Partial agonist | – | – |
| CN(C)c1ccc2cc3c(cc2c1)C(=O)N(CC(NC(=O)CCCCCNC(=O)[C@H](Cc1ccccc1)NC(=O)[C@H](Cc1ccccc1)NC(=O)[C@@H]1CCCN1C(=O)[C@@H](N)Cc1ccc(O)cc1)C(N)=O)C3=O (some centres not stated) (HELM PEPTIDE1{Y.P.F.F.[O=C(CCCCCN[*:1])[*:2]].[CN(C)c1ccc2cc3c(cc2c1)C(=O)N(CC(N[*:1])C(=O)[*:2])C3=O].[am]}$$$$V2.0) | – | – | – | – | 29% | Partial agonist | – | – |
| Cc1cc(O)cc(C)c1C[C@H](N)C(=O)N1Cc2ccccc2C[C@H]1C(=O)N[C@@H](CCC(=O)O)C(=O)N[C@@H](CN1C(=O)c2cc3ccc(N(C)C)cc3cc2C1=O)C(N)=O (HELM PEPTIDE1{[Cc1cc(O)cc(C)c1C[C@H](N)C(=O)[*:2]].[Tic].E.[CN(C)c1ccc2cc3c(cc2c1)C(=O)N(C[C@H](N[*:1])C(=O)[*:2])C3=O].[am]}$$$$V2.0) | 7.8 nM | 100 nM | – | 7880 nM | – | – | – | – |
| Cc1cc(O)cc(C)c1C[C@H](N)C(=O)N1Cc2ccccc2CC1C(=O)N[C@@H](CCC(=O)O)C(=O)NCCCCCC(=O)NC(CN1C(=O)c2cc3ccc(N(C)C)cc3cc2C1=O)C(N)=O (some centres not stated) | – | – | – | – | – | – | 261 | Antagonist |
| CN(C)c1ccc2cc3c(cc2c1)C(=O)N(C[C@H](NC(=O)CCCCCNC(=O)[C@H](Cc1ccccc1)NC(=O)[C@H](Cc1ccccc1)NC(=O)[C@@H]1CCCN1C(=O)[C@@H](N)Cc1ccc(O)cc1)C(N)=O)C3=O (HELM PEPTIDE1{Y.P.F.F.[O=C(CCCCCN[*:1])[*:2]].[CN(C)c1ccc2cc3c(cc2c1)C(=O)N(C[C@H](N[*:1])C(=O)[*:2])C3=O].[am]}$$$$V2.0) | 5940 nM | 253 nM | 300 nM | 244 nM | – | – | – | – |
| Cc1cc(O)cc(C)c1C[C@H](N)C(=O)N1Cc2ccccc2C[C@H]1C(=O)N[C@@H](CCC(=O)O)C(=O)NCCCCCC(=O)N[C@@H](CN1C(=O)c2cc3ccc(N(C)C)cc3cc2C1=O)C(N)=O | 0.158 nM | 244 nM | – | 41.3 nM | – | – | – | – |
| CN(C)c1ccc2cc3c(cc2c1)C(=O)N(CC(NC(=O)[C@@H]1CCCN1C(=O)[C@@H](N)Cc1ccc(O)cc1)C(=O)N[C@@H](Cc1ccccc1)C(N)=O)C3=O (some centres not stated) | – | – | – | – | 22% | Partial agonist | 4.1 | – |

From ChEMBL document CHEMBL1148646, “6-N,N-dimethylamino-2,3-naphthalimide: a new environment-sensitive fluorescent probe in delta- and mu-selective opioid peptides” (J Med Chem, 2006)
